High-throughput results from PubChem BioAssay.
A selection: hits, their analogues and other compounds. The true share with any hit is near 3.1%.
CSC inhib = cancer stem cell viability inhibitors, primary screen, luminescence | cancer stem cell-like cells viability | inhibition, % at 7.5 µM | 300,000 tested, 1.1% active; in the data active = inhibition above about 75%; inconclusive = no clear call, values can overlap the other calls; tested in HMLE shEcad cells
PolyA inhibitor = polyadenylation inhibitors in yeast reporter cells, primary screen, luminescence, S. cerevisiae; S. cerevisiae SKY197-pL101 polyadenylation reporter, beta-gal luminescence; efflux-impaired pdr1/pdr3 knockout yeast; score 100 = 6 SD above DMSO; activity score, % at 12 µM; 300,000 tested, 0.02% active;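 active = lowest replicate activity score at least 50, where 100 means six control SD above control mean; inconclusive = lowest score under 50 but half or more replicates reach 50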;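 note: yeast exposed to compound for 9 h at 30 °C; higher score means more reporter readthrough which indicates perturbed polyadenylation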
Calb FLC = C. albicans growth inhibition with fluconazole, primary screen, CaCi-2 strain, Alamar Blue fluorescence; 300,000 tested, 0.57% active; growth inhibition, % (test concentration not listed); C. albicans CaCi-2 (fluconazole-resistant clinical isolate) + fluconazole, 48 h;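 active = growth inhibition above about 58% in most replicates, limit read from the data, passing the limit was not always enough; inconclusive = exactly half the replicates above a set limit; inactive = most replicates below a set limit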;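 note: all wells also contain fluconazole at 8 µg/ml as a sub-toxic cotreatment; 0% = median of DMSO wells and 100% = median of geldanamycin control wells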
HIF activator = HIF pathway transcriptional activators, primary screen, cell-based, U2OS HRE-luciferase, luminescence | U2OS HRE-luciferase reporter; normalized: DMSO 0%, desferrioxamine 100% | 300,000 tested, 0.32% active | activation, % at 7.5 µM (by protocol);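 active = mean activation of at least 10% of the iron chelator positive control signal, with at least half of replicates also reaching 10%; inconclusive = mean and replicate majority disagree about reaching 10%; inactive = mean and most replicates under 10%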
T cruzi inh = inhibitors of intracellular T. cruzi growth, primary screen, luminescence, NIH3T3 host cells; T. cruzi beta-gal in NIH3T3, 90 h; inhibition, % (concentration not given with the values); 300,000 tested, 1.4% active; AID 1885, 2009;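 active = mean inhibition across valid replicates above about 55%, limit read from the data; inconclusive = mean below that limit but half or more replicates reach it; inactive = mean below it, under half of replicates reach it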;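 note: signal also drops with host cell toxicity which is not excluded here; 0% = plate median of DMSO wells and 100% = zero luminescence signal; higher percent means less beta-gal luminescence so fewer parasites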
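Incubation – ≥90 h infection period, 3 h prior cell attachment · System – NIH/3T3 fibroblasts plus reporter T. cruzi · Doses – compound pinned at 50 nL/well, DMSO · Read-out basis – percent inhibition of parasite-derived β-gal signal · Signal – luminescent β-galactosidase signal after 60 min lysis · Also added – 5000 T. cruzi trypomastigotes/well · Medium – Low-serum DMEM with 2% FBS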
Beta apoptosis = inhibitors of cytokine-induced beta cell apoptosis, primary screen, luminescence. INS-1E cytokine-induced death, ATP luminescence, 48 h; percent of positive-control rescue, neutral wells zero. protection from apoptosis, % (test concentration not listed). 300,000 tested, 0.8% active;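 active = Every replicate reaches about 75%, or at least half do and their mean reaches it too, limit read from the data; inconclusive = At least half of replicates reach the limit but their mean does not; inactive = Under half of replicates reach the limit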;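 note: 0% = cytokine-treated negative control wells and 100% = positive control rescue; higher means more ATP so stronger rescue from cytokine killing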
* hit, by the source's call; ? = inconclusive; / = no result given.

SMILES	CSC inhib	PolyA inhibitor	Calb FLC	HIF activator	T cruzi inh	Beta apoptosis
O=C(N/N=C\c1cn(-c2ccccc2)nc1-c1ccccc1)c1ccc(Br)o1	35	-16	-1	1	21	110*
CC(C)(CO)CNC1CCCN(C2Cc3ccccc3C2)C1 (stereo not drawn)	-11	3	-1	-11	66*	/
Cc1ccc(CNC(=O)c2ccc3c(=O)c(O)c(-c4ccc(C)cc4)[nH]c3c2)cc1	42	0	-10	2	60*	30
COc1ccc2nc(NC(=O)CSc3nnnn3C3CCCCC3)sc2c1	11	-8	7	0	14	-3
Cc1ccc(OCCn2ccnc2)c(C)c1	2	7	0	0	-12	0
O=C(Nc1ccc([N+](=O)[O-])cc1)Nc1nc(-c2ccc(Cl)s2)cs1	97*	-15	-13	-3	46	129*
C=C(C)CSc1[nH]c(=O)cc(C)c1C#N	-14	2	86*	0	-14	4
O=C(NCC(c1ccco1)N1CCc2ccccc2C1)c1ccc(Cl)c([N+](=O)[O-])c1 (stereo not drawn)	-4	6	0	0	-2	-7
CN(Cc1ccccc1)CC(O)COc1ccc(CNCCc2ccncc2)cc1 (stereo not drawn)	10	-7	2	1	66*	-5
CCCCN(CCCC)S(=O)(=O)c1ccc(C(=O)Nc2nnc(COC)o2)cc1	22	5	88*	-2	15	6
CC[C@]1(c2ccccc2OC)ON(c2ccccc2C(F)(F)F)C1=O	59	/	/	/	/	87*
O=C(c1cccnc1)N1CCN(Cc2ccc3ccccc3c2)CC1	-7	?	2	2	-7	-4
O=C(c1ccco1)N(CCCN1CCOCC1)c1nc(-c2ccc(Cl)cc2)cs1	6	12	6	0	67*	7
COc1cccc(C(=O)Nc2ccc(C3CC3(Cl)Cl)cc2)c1 (stereo not drawn)	91*	8	-7	2	30	-8
Cc1ccc(C(=O)C[n+]2cc(-c3ccc(C)cc3)n3c2CCCCC3)cc1	10	-12	88*	0	69*	125*
Cc1nc2ccc(C(=O)NCc3ccc4c(c3)OCO4)cc2s1	7	112*	6	1	-9	5
CC[C@H](C)Cc1cn([C@@H](CCCCNC(=O)OC(C)(C)C)C(=O)NCCCCCCCCCCC(=O)N2CCN(C(=O)OC(C)(C)C)CC2)nn1	15	/	/	/	/	82*
CCOCCCNC(=S)N1CCC(C(=O)c2ccc(C)cc2)CC1	-1	-6	-7	0	-3	/
O=C(Cn1cnc2cc([N+](=O)[O-])ccc2c1=O)Nc1cccc2ccccc12	8	1	-1	-3	43	1
COc1ccccc1/C=C/C(=O)OCCN1C(=O)c2ccccc2C1=O	-1	-32	3	-1	-7	-4
Clc1ccc(Cl)c(OCCCCN2CCNCC2)c1	96*	-4	-18	-1	60*	3
Cc1ccc(NC(=O)c2ccc(=O)[nH]n2)cc1S(=O)(=O)Nc1ccccc1Cl	9	/	/	/	/	4
CC(C)c1cc(-c2cc(-c3ccccc3)on2)nc(NC2CCCC2)n1	85*	6	1	-2	11	7
COc1cccc(CC(=O)n2nc(N)c3cc4ccc(OC)cc4nc32)c1	29	8	0	-1	0	-10
CCS(=O)(=O)Nc1ccc(-c2cc(-c3ccccc3)c3cc(C)ccc3n2)cc1	85*	5	-2	0	20	5
SMILES	CSC inhib	PolyA inhibitor	Calb FLC	HIF activator	T cruzi inh	Beta apoptosis
O=C(Nc1ccccc1N1CCN(C(=O)c2ccccc2)CC1)c1cc(Br)ccc1Cl	2	5	7	1	19	3
O=C1CCN(C(=O)c2cccs2)c2ccccc21	-28	16	4	0	-10	-7
Cc1ccsc1C(C(=O)NC(C)(C)C)N(C(=O)c1csnn1)c1ccccc1 (stereo not drawn)	-16	-18	21	-1	-9	-2
Cc1cc(O)c(/C=N/Nc2ccc(F)cc2)c(=O)o1	16	-17	122*	0	13	-2
COc1ccc(CCN2CCCC(CN(C)C(=O)c3ccoc3)C2)cc1 (stereo not drawn)	2	22	8	4	35	-9
CCOc1cc(C=O)cc(N=Nc2cccc([N+](=O)[O-])c2)c1O	4	-18	104*	-1	4	3
Cc1cccc(NC(=O)CN2CCOCC2)c1C	0	-4	-2	0	-4	-3
CCOC(=O)c1ccccc1NC(=O)CN1C(=O)NC(C)(CCc2ccccc2)C1=O (stereo not drawn)	25	1	-3	0	4	3
O=C(CN1CCN(C(=O)c2ccc(-c3nc4ccccc4s3)o2)CC1)Nc1ccc(F)cc1	/	/	/	/	/	-5
COc1ccc2ccccc2c1/C=N/Nc1ccc(Cl)c(C(=O)O)c1	9	-4	-8	0	-8	-3
COC(=O)Cn1c2ccc(OC)cc2c2nc(C)sc21	4	7	0	0	8	-4
Cc1ccc2c(c1)c(/C=C/c1cc[n+](C)cc1)c(C)n2C	7	-8	89*	3	66*	90*
NC1=C(Br)C(=O)c2ccccc2C1=O	59	7	-8	0	-5	102*
COc1ccc(S(=O)(=O)NCCC(=O)N2CCCN(C)CC2)cc1	2	/	/	/	/	-7
COc1ccc(CCNC(=O)c2cc3c(=O)n4ccccc4nc3n(C3CCCCC3)c2=N)cc1	-12	-10	6	0	60*	20
O=C(NC(=S)Nc1ccccc1N1CCOCC1)c1ccc(-c2ccccc2F)o1	29	3	21	0	-29	2
Cc1nc(Nc2ccc(S(=O)(=O)N3CCCCC3C)cc2)c2nnn(Cc3ccccc3)c2n1 (stereo not drawn)	6	-2	3	0	64*	76*
O=[N+]([O-])c1ccc(COc2ccc(-c3[nH]ncc3-c3ccccc3)c(O)c2)cc1	118*	1	-1	-1	6	25
COc1cc(/C=N/Nc2ccc(F)cc2F)cc(OC)c1O	95*	-10	-24	0	15	-7
